An excerpt weighted towards active compounds, which were near 2.1% of everything screened.
ABCB1 inh: blocks JC-1 efflux by human ABCB1 transporter. inhibition, % at 6.6 µM. CCRF-Adr cells, flow cytometry. 0.067% of 190,000 active. P08183; in the data active = inhibition above about 40%;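 note: 0% = vehicle and 100% = reference inhibitor; higher value means more JC-1 retained so stronger ABCB1 efflux block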
ABCG2 inh: inhibitors of human ABCG2 transporter, ABCB1 counter-screen; Q9UNQ0; IgMXP3 cells, JC-1 efflux, flow cytometry; inhibition, % at 6.6 µM; 0.1% of 190,000 active; AID 1325;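 active = inhibition above 80%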;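 note: 0% = DMSO and 100% = nicardipine control wells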
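Test system: IgMXP3 cells (ABCG2) mixed with DDAO far-red-labelled CCRF-Adr cells (ABCB1). Reagent: JC-1 transporter substrate. Compound dosing: single test compound dose, 6.6 µM final. Times: 10 min compound exposure, 25 °C. Detection: flow cytometry of retained JC-1 fluorescence. Read-out basis: efflux inhibition in percent versus controls. Controls: nicardipine and DMSO wells.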
Autophagy HCS: alters autophagy in cells | MEF GFP-LC3 puncta imaging; test concentration mostly 10 µM | calls only at 10 µM (by protocol) | 0.98% of 190,000 active | AID 463193;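 active = percentage of spot-positive cells more than 3 SD above its plate mean, without a fluorescence outlier flag or 80% toxicity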;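 note: spot-positive cell cutoff set from DMSO-treated cells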
MT stabilizer: stabilizes microtubules in HeLa cells; % tubulin-high responders, % at 10 µM; 0.83% of 200,000 active; HeLa tubulin immunostaining HCS, 24 h; share of cells brighter than vehicle mean+2SD;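 active = plate Z-score above 3 for both tubulin-high and condensed-nucleus cell shares, with cell loss under 80%, at 10 µM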;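 note: anti alpha tubulin signal scored within the nucleus-defined area of each cell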
Arbovirus anti: blocks arbovirus infection. inhibition, % at 10 µM. arbovirus infection cell-based antiviral screen. AID 1251. 0.37% of 200,000 active; in the data active = inhibition above about 30%
b-catenin transl: alters nuclear translocation of beta-catenin in HeLa cells; immunofluorescence imaging; nuclear translocation activity, % at 5 µM; 0.3% of 190,000 active;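 active = nuclear translocation activity above 50% at 5 µM, with a well cell count of 50 or more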;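 note: per-cell ratio of nuclear to cytoplasmic median beta-catenin stain intensity; plate controls were DMSO negative control for no effect and GSK-3 inhibitor IX positive control for full effect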
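Signal – beta-catenin immunofluorescence imaging with DAPI · Test system – human HeLa cell line · Dosing – 5 µM primary single dose, 0.1% DMSO, 0.02–20 µM confirmation series · Measure – % activation, nuclear-to-cytoplasmic median beta-catenin signal ratio per cell · Incubation – 24 h compound exposure at 37°C, 5% CO2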
ABCB1 confirm: confirmation of human ABCB1 transporter inhibitors, ABCG2 counter-screen; shares compounds with ABCG2 inh; CCRF-Adr cells, JC-1 efflux, flow cytometry; inhibition, % at 6.6 µM; 7% of 270 active;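 active = inhibition of pump activity above 50%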;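 note: 0% = DMSO and 100% = nicardipine full pump inhibition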
ABCG2 confirm: confirmation of human ABCG2 transporter inhibitors, ABCB1 counter-screen | shares compounds with ABCG2 inh | IgMXP3 cells, JC-1 efflux, flow cytometry | inhibition, % at 6.6 µM | 6% of 270 active | AID 1453;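 active = inhibition above 50%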;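 note: 0% = DMSO wells and 100% = nicardipine pump inhibitor wells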
IgMXP3 fluor: IgMXP3 autofluorescence flag for ABCG2 confirmation. IgMXP3 cells, compound autofluorescence 488/530 nm, flow; stronger effect = higher value. shares compounds with ABCG2 inh. fluorescence at 6.6 µM. 30% of 270 active;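 active = fluorescence in ABCG2-expressing cells above the plate's control-well mean plus 3 SD, cut at about 15 in these data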;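 note: median cell fluorescence with compound minus that of DMSO-treated control cells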
CCRF-Adr fluor: CCRF-Adr autofluorescence flag for ABCB1 confirmation; CCRF-Adr cells, compound autofluorescence 488/530 nm, flow cytometry; stronger effect = higher value; AID 1483; fluorescence at 6.6 µM; 30% of 270 active; shares compounds with ABCG2 inh;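 active = fluorescence beyond the plate control mean plus 3 SD, with a fluorescence-to-maximum score over 2, cut at about 25 in these data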
* = called active by the depositor; i = inactive; . = no result shown; + = active, no number.

SMILES	ABCB1 inh	ABCG2 inh	Autophagy HCS	MT stabilizer	Arbovirus anti	b-catenin transl	ABCB1 confirm	ABCG2 confirm	IgMXP3 fluor	CCRF-Adr fluor
C/C(=N\NC(=O)COc1cc(C)cc(C)c1)c1ccc(N2CCOCC2)cc1	0.4	91.7*	i	1.9	-4.5	-0.4	0.8	41.8	-2.19	-4.59
Cc1cccc(OCC(=O)Nc2ccc(N3CCN(C(=O)c4ccco4)CC3)cc2)c1C	0.9	2.0	i	1.7	-23.2	1.7	.	.	.	.
Cc1cc(/C=C(\C#N)C(=O)O)c(C)n1CC(C)C	+	+	i	5.0	-7.2	-0.6	-2.0	-5.3	39.8*	4.41
COc1ccc(N2CCN(C(=O)C3CCC(Cn4c(=S)[nH]c5ccccc5c4=O)CC3)CC2)cc1 (stereo not given)	40.9*	33.8	i	4.5	-8.3	-0.1	34.2	23.4	2.06	9.46
CCOc1cc(CNCCSc2nnnn2C)cc(Br)c1OCc1ccc(F)cc1	9.6	105.3*	i	5.3	-8.6	1.0	1.0	11.4	-1.79	34*
Nc1nccc(-c2ccc(-n3cnc4ccccc43)cc2)n1	1.1	8.1	i	2.8	10.3	-0.5	.	.	.	.
Cc1ccc2nc(/C(C#N)=C\c3ccc([N+](=O)[O-])o3)[nH]c2c1	60.6*	0.0	+	61.7	-37.1	.	11.1	24.3	41.8*	47.1*
COc1cc(/C=N/NC(=S)NCCN2CCOCC2)cc(OC)c1O	0.4	6.5	i	2.1	5.8	0.6	.	.	.	.
COc1ccc(-c2cc(C#N)nc(Oc3ccc(Cl)cc3)n2)cc1	-0.1	83.5*	i	7.4	12.5	-2.2	11.4	9.9	34.8*	25.6*
CC(C)C(=O)N1CCN(c2ccccc2N)CC1	0.0	1.2	i	2.9	-1.2	.	.	.	.	.
CCCCCCCCC/C(=N\O)c1ccccn1	0.2	1.2	i	2.6	-41.7	-0.6	.	.	.	.
CC(C)n1c(O)c(N=NC(=O)Cn2ccc(C(F)(F)F)n2)c2ccccc21	1.4	88.8*	i	9.9	-2.5	2.2	16.5	16.9	2.86	28*
Cc1cc(C)c(C#N)c(SCc2c(F)cccc2[N+](=O)[O-])n1	4.7	92.1*	i	2.6	-11.7	0.3	3.2	51.5*	-2.04	-4.54
COc1cc(C(=O)Nc2ccc(S(=O)(=O)NC(C)C)cc2)cc(OC)c1OC	1.9	81.6*	i	2.5	-2.4	.	13.0	27.0	5.81	6.56
CCN(CC)c1ccc(/C=c2/sc3nnc(-c4ccccc4C)n3c2=O)cc1	77.0*	63.9	i	3.1	-5.7	.	24.5	13.3	139*	249*
CCOC(=O)c1c(-c2ccccc2)csc1NC(=O)/C(C#N)=C/c1ccc(O)c(OC)c1	65.8*	123.3*	+	6.0	-39.7	-1.0	-30.1	-39.2	284*	264*
COC(=O)c1ccc(NC(=O)CCS(=O)(=O)c2ccc(Br)s2)cc1	1.1	32.4	i	3.4	-1.5	-3.8	.	.	.	.
COc1ccc(C(=O)NN(C)c2nc(-c3ccccc3)nnc2C(F)(F)F)cc1	0.5	3.7	i	2.8	8.2	0.6	.	.	.	.
CCOc1cc(C#N)c(NC(=O)c2cccnc2Cl)cc1OCC	0.2	1.6	i	3.0	-6.4	-2.6	.	.	.	.
CCOC(=O)c1cn2nc(-c3ccc(OC)cc3)cc2nc1C1CCN(C(=O)OC(C)(C)C)CC1	51.1*	26.9	i	2.7	5.5	-0.7	45.0	14.6	0.41	-1.19
Cn1cnnc1Sc1ccc(C(=O)OCC(=O)NCC(F)(F)F)cc1[N+](=O)[O-]	.	.	.	.	.	-0.7	.	.	.	.
Cc1ccc(C2C(C(=O)c3cccs3)=C(O)C(=O)N2c2ccc(S(N)(=O)=O)cc2)cc1 (stereo not given)	.	.	.	.	.	-0.5	.	.	.	.
O=C(Cc1c(Cl)cccc1Cl)NCCc1ccc(Cl)cc1	0.5	0.9	i	4.2	-7.6	-1.8	.	.	.	.
CCN(CC)c1ccc(/C=c2\sc3nnc(-c4ccccc4Cl)n3c2=O)cc1	59.7*	77.9	i	1.7	7.5	-3.1	27.9	-53.6	202*	204*
N=c1oc2c3c4c(cc2cc1C(=O)Nc1ccccc1)CCCN4CCC3	131.2*	+	i	2.0	4.0	0.8	-13.7	-78.2	625*	666*
SMILES	ABCB1 inh	ABCG2 inh	Autophagy HCS	MT stabilizer	Arbovirus anti	b-catenin transl	ABCB1 confirm	ABCG2 confirm	IgMXP3 fluor	CCRF-Adr fluor
COc1cccc(-c2nnc3n2N=C(c2cc(OC)ccc2OC)CS3)c1	1.8	3.7	i	3.7	3.3	-1.7	.	.	.	.
O=[N+]([O-])c1ccc(OCCN2CCCCCC2)cc1	-0.1	81.5*	i	3.9	-8.5	2.9	0.1	2.8	0.21	5.76
Cc1cc(NC(=O)c2cc([N+](=O)[O-])cc([N+](=O)[O-])c2)n(-c2ccccc2)n1	0.1	83.8*	i	8.4	-5.4	0.0	1.8	32.4	2.16	-2.19
O=C1CCCC2=C1C(c1cccs1)Nc1ccc3ncccc3c12 (stereo not given)	0.0	-0.4	i	4.4	-16.1	1.2	.	.	.	.
CC(C)c1nnc(SCc2ccc(CSc3nnc(C(C)C)n3N)cc2)n1N	1.3	8.9	i	1.9	3.8	-7.6	.	.	.	.
Cc1c(NS(=O)(=O)c2ccccc2)cc(Cl)c(O)c1C	0.4	4.9	i	1.8	-27.9	.	.	.	.	.
CC(=O)c1nn(-c2ccc(Br)cc2)cc1C(=O)c1ccccc1	0.2	8.1	i	2.7	-13.3	1.6	.	.	.	.
CCOC(=O)CSc1nc2cccnc2n1C	0.4	0.8	i	1.6	1.8	0.8	.	.	.	.
O=C(/C=C/c1cccc([N+](=O)[O-])c1)Nc1cccc(NC(=O)c2cccs2)c1	+	+	i	2.6	-31.6	-3.7	12.6	31.2	-0.59	0.66
COc1ccc(Nc2ncnc3c2cnn3Cc2ccccc2)cc1	.	.	i	3.3	-21.3	-2.2	.	.	.	.
Cc1cc(-c2sccc2Br)nc(-n2cccc2)n1	1.3	92.3*	i	3.1	5.9	-4.1	1.3	33.1	-1.94	-4.74
